ChEMBL document CHEMBL3856220, “Synthesis and antileishmanial activity of C7- and C12-functionalized dehydroabietylamine derivatives” (Eur J Med Chem, 2016)

Legend:
[1] = Selectivity index, ratio of CC50 for mouse J774 cells to IC50 for promastigote form of Leishmania guyanensis 141/93; format: functional
Summary of the method: (§1)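 Selectivity index computed as CC50 from the J774 resazurin viability assay divided by IC50 from the matching promastigote or intracellular amastigote resazurin assay.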

Leishmania infantum [2] = experiment: Leishmanicidal activity against amastigote form of Leishmania infantum MCAN/ES/96/BCN150 infected in mouse J774 cells after 48 hrs by resazurin dye-based fluorometric method; format: functional, cell-based; settings: MCAN/ES/96/BCN150, J774, 48 h
Summary of the method: (§2)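 5×10^4 macrophages in RPMI-1640 infected with 5×10^5 promastigotes. L. infantum infection was 48 h at 37 °C; L. amazonensis was 24 h at 33 °C then 24 h at 37 °C. Free parasites washed off with RPMI-HEPES pH 7.4. Compound at 100–0.78 µg/mL (final), 48 h at 37 °C. Cells lysed with 0.02% SDS, then 3 days at 26 °C in Schneider's medium. Resazurin 3 h, fluorescence read. Triplicates; IC50 by probit analysis.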

Leishmania guyanensis = experiment: Leishmanicidal activity against promastigote form of Leishmania guyanensis 141/93 after 48 hrs by resazurin dye-based fluorometric method; format: functional; settings: 141/93, 48 h
Summary of the method: (§3)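 Promastigotes grown in Schneider's medium with 10% heat-inactivated FBS at 26 °C. 2.5×10^5 parasites/well. DMSO stocks at 100 mg/mL, diluted 1:2 in medium to final 100–0.78 µg/mL. 48 h at 26 °C, then 2.5 mM resazurin (20 µL) for 3 h. Fluorescence read at ex 535/em 590 nm, with growth inhibition corrected for signal-to-noise. Triplicates; IC50 by probit analysis.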

Leishmania donovani [3] = experiment: Leishmanicidal activity against promastigote form of Leishmania donovani MHOM/IN/80/DD8 after 48 hrs by resazurin dye-based fluorometric method; format: functional; settings: MHOM/IN/80/DD8, 48 h; summary of the method: as §3
[4] = Selectivity index, ratio of CC50 for mouse J774 cells to IC50 for promastigote form of Leishmania infantum MCAN/ES/96/BCN150; format: functional; summary of the method: as §1
[5] = Cytotoxicity against mouse J774 cells assessed as reduction of cell viability after 48 hrs by resazurin dye-based fluorometric method; format: toxicity
Summary of the method: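 J774 murine macrophages grown in RPMI-1640 with 10% heat-inactivated FBS, penicillin/streptomycin, 37 °C, 5% CO2, and harvested mechanically at pre-confluence. Seeded at 5×10^4 cells/well and allowed to attach 2 h. Compound added at 100–0.78 µg/mL (1:2 series, final), 48 h exposure. Resazurin 2.5 mM (20 µL) then 3 h, fluorescence read. Triplicates. CC50 = 50% viability loss versus untreated.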

Leishmania infantum [6] = experiment: Leishmanicidal activity against promastigote form of Leishmania infantum MCAN/ES/96/BCN150 after 48 hrs by resazurin dye-based fluorometric method; format: functional; settings: MCAN/ES/96/BCN150, 48 h; summary of the method: as §3
[7] = Selectivity index, ratio of CC50 for mouse J774 cells to IC50 for amastigote form of Leishmania infantum MCAN/ES/96/BCN150 infected in mouse J774 cells; format: functional; summary of the method: as §1
[8] = Selectivity index, ratio of CC50 for mouse J774 cells to IC50 for amastigote form of Leishmania amazonensis MHOM/Br/79/Maria infected in mouse J774 cells; format: functional; summary of the method: as §1
Leishmania amazonensis [9] = experiment: Leishmanicidal activity against promastigote form of Leishmania amazonensis MHOM/Br/79/Maria after 48 hrs by resazurin dye-based fluorometric method; format: functional; summary of the method: as §3
[10] = Selectivity index, ratio of CC50 for mouse J774 cells to IC50 for promastigote form of Leishmania amazonensis MHOM/Br/79/Maria; format: functional; summary of the method: as §1
[11] = Selectivity index, ratio of CC50 for mouse J774 cells to IC50 for promastigote form of Leishmania donovani MHOM/IN/80/DD8; format: functional; summary of the method: as §1
Leishmania amazonensis [12] = experiment: Leishmanicidal activity against amastigote form of Leishmania amazonensis MHOM/Br/79/Maria infected in mouse J774 cells after 48 hrs by resazurin dye-based fluorometric method; format: functional, cell-based; settings: J774, 48 h; summary of the method: as §2
Leishmania infantum [13] = experiment: Potency index, ratio of miltefosine IC50 to compound IC50 for amastigote form of Leishmania infantum MCAN/ES/96/BCN150 infected in mouse J774 cells; format: functional
Leishmania infantum [14] = experiment: Antileishmanial activity against amastigote form of Leishmania infantum MCAN/ES/2001/UCM-10 infected in mouse J774.2 cells after 72 hrs by Giemsa staining-based assay; format: functional, cell-based; settings: MCAN/ES/2001/UCM-10, J774.2, 72 h
Leishmania braziliensis = experiment: Antileishmanial activity against amastigote form of Leishmania braziliensis MHOM/BR/1975/M2904 infected in mouse J774.2 cells after 72 hrs by Giemsa staining-based assay; format: functional, cell-based; settings: MHOM/BR/75/M2904, J774.2, 72 h
Leishmania donovani [15] = experiment: Antileishmanial activity against promastigote form of Leishmania donovani after 48 hrs by Alamar blue assay; format: functional
Summary of the method: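 Promastigotes grown at 26 °C in Schneider's insect medium with 10% heat-inactivated FBS and penicillin/streptomycin, seeded at 2.5×10^5/well. Exposed to 1:2 serial dilutions (100–0.78 µg/mL final; DMSO stocks) for 48 h at 26 °C, then 2.5 mM resazurin added for 3 h. Fluorescence read at 535/590 nm; inhibition relative to untreated minus background. Triplicates; IC50 by probit; miltefosine reference.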

Row | Structure (SMILES) | Ratio CC50/IC50 [1] | IC50 (Leishmania infantum [2]) [µM] | IC50 (Leishmania guyanensis) [µM] | IC50 (Leishmania donovani [3]) [µM] | Ratio CC50/IC50 [4] | CC50 at 48 h [5] [µM] | IC50 (Leishmania infantum [6]) [µM] | Ratio CC50/IC50 [7] | Ratio CC50/IC50 [8] | IC50 (Leishmania amazonensis [9]) [µM] | Ratio CC50/IC50 [10] | Ratio CC50/IC50 [11] | IC50 (Leishmania amazonensis [12]) [µM] | Ratio IC50 (Leishmania infantum [13]) | IC50 (Leishmania infantum [14]) [µM] | IC50 (Leishmania braziliensis) [µM] | IC50 (Leishmania donovani [15]) [µM]
1 | CC(C)c1cc2c(cc1[N+](=O)[O-])[C@@]1(C)CCC[C@@](C)(CNC(=O)c3ccccc3)[C@@H]1CC2=O | >5 | 17.5 | 38.5 | 5.4 | >8 | > 200 | 23.9 | >11 | >54 | 12.2 | >16 | >37 | 3.7 | – | – | – | –
2 | CC(C)c1ccc2c(c1)C(=O)C[C@H]1[C@](C)(CNC(=O)c3ccccc3)CCC[C@]21C | >23 | 2.5 | 8.6 | 4 | >23 | > 200 | 8.7 | >80 | >67 | 4.9 | >41 | >50 | 3 | 23 | – | – | –
3 | CC(C)c1cc2c(cc1[N+](=O)[O-])[C@@]1(C)CCC[C@@](C)(CNC(=O)c3ccccc3)[C@@H]1CC2 | >2 | 3.3 | 94.5 | 3.2 | >18 | > 200 | 11.1 | >61 | >57 | 20.7 | >10 | >62 | 3.5 | 18 | – | – | –
4 | CC(=O)NC[C@]1(C)CCC[C@]2(C)c3ccc(C(C)C)cc3CC[C@@H]12 | – | – | – | – | – | 21.6 | – | – | – | – | – | – | – | – | – | – | –
5 | CC(C)c1ccc2c(c1)CC[C@H]1[C@](C)(CNC(=O)c3ccccc3)CCC[C@]21C | >10 | 4.7 | 20.4 | 2.2 | >64 | > 200 | 3.1 | >42 | >40 | 3.7 | >54 | >90 | 5 | – | – | – | –
6 | COC(=O)C[C@@]1(C)CCC[C@]2(C)c3cc(O)c(C(C)C)cc3CC[C@@H]12 | – | – | – | – | – | – | – | – | – | – | – | – | – | – | 22.3 to 35 | 22.3 to 35 | –
7 | CC(=O)NC[C@]1(C)CCC[C@]2(C)c3ccc(C(C)C)cc3C(=O)C[C@@H]12 | – | – | – | – | – | 72.3 | – | – | – | – | – | – | – | – | – | – | –
8 | CC(=O)NC[C@]1(C)CCC[C@]2(C)c3ccc(C(C)C)cc3-c3[nH]c4ccc(F)cc4c3[C@@H]12 | – | – | – | 2.8 | 19.2 | 28.8 | 1.5 | – | – | 4 | 7.2 | 10.3 | – | – | – | – | –
9 | CC(=O)NC[C@]1(C)CCC[C@]2(C)c3cc([N+](=O)[O-])c(C(C)C)cc3C(=O)C[C@@H]12 | – | – | – | – | – | 39.2 | – | – | – | – | – | – | – | – | – | – | –
10 | COC(=O)C[C@]1(C)CCC[C@]2(C)c3cc(O)c(C(C)C)cc3CC[C@@H]12 | – | – | – | – | – | – | – | – | – | – | – | – | – | – | 22.3 to 35 | 22.3 to 35 | –
11 | CC(=O)NC[C@]1(C)CCC[C@]2(C)c3cc([N+](=O)[O-])c(C(C)C)cc3CC[C@@H]12 | – | – | – | – | – | 13.7 | – | – | – | – | – | – | – | – | – | – | –
12 | CC(C)c1ccc2c(c1)CC[C@H]1[C@](C)(CN)CCC[C@]21C | – | – | – | – | – | 14.5 | – | – | – | – | – | – | – | – | – | – | –
13 | CC(C)c1cc2c(cc1O)[C@@]1(C)CCCC(C)(C)[C@@H]1CC2 [FERRUGINOL] | – | – | – | – | – | – | – | – | – | – | – | – | – | – | – | – | 12.2
14 | CCCCCCCCCCCCCCCCOP(=O)([O-])OCC[N+](C)(C)C [MILTEFOSINE] | 7.5 | 58.1 | 18.2 | 0.15 | 40.1 | 136 | 3.4 | 2.3 | 8.2 | 47.7 | 2.9 | 909 | 16.5 | – | – | – | –
